In brackets after ≈: the same amount, converted by molar mass. Like-named read-outs stand apart in the source and are kept apart here.
Columns and labels:
S. aureus ATCC 25923 = assay: Antimicrobial activity, agar dilution method; format: cell-based; settings: Staphylococcus aureus, ATCC25923
How it was run: (§1)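 Test compound in DMSO, mixed with Mueller–Hinton broth, two-fold serially diluted, and incorporated into MH agar at final 0.25–256 μg/mL. Agar with 0.5% DMSO served as reagent control. Organisms were grown overnight in MH broth at 37 °C, diluted in normal saline to 0.5 McFarland (1.5×10⁸ CFU/mL), and inoculated onto plates. Plates were incubated at 37 °C for 24–48 h, then MIC was recorded.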

S. aureus ATCC 29213 = assay: Antimicrobial activity, agar dilution method; format: cell-based; settings: Staphylococcus aureus, ATCC29213
How it was run: as §1

[1] = tested on: S. epidermidis ATCC 12228; assay: Antimicrobial activity, agar dilution method; format: cell-based; settings: Staphylococcus epidermidis, ATCC12228
How it was run: as §1

M. luteus ATCC 10240 = assay: Antimicrobial activity, agar dilution method; format: cell-based; settings: Micrococcus luteus, ATCC10240
How it was run: as §1

E. faecalis ATCC 29212 = assay: Antimicrobial activity, agar dilution method; format: cell-based; settings: Enterococcus faecalis, ATCC29212
How it was run: as §1

E. faecalis ATCC 33186 = assay: Antimicrobial activity, agar dilution method; format: cell-based; settings: Enterococcus faecalis, ATCC33186
How it was run: as §1

[2] = tested on: C. diphtheriae NCTC 10356; assay: Antimicrobial activity, agar dilution method; format: cell-based; settings: Corynebacterium diphtheriae, NCTC10356
How it was run: as §1

B. subtilis ATCC 6633 = assay: Antimicrobial activity, agar dilution method; format: cell-based; settings: Bacillus subtilis, ATCC6633
How it was run: as §1

B. cereus = assay: Antimicrobial activity, agar dilution method; format: cell-based; settings: Bacillus cereus
How it was run: as §1

L. monocytogenes = assay: Antimicrobial activity, agar dilution method; format: cell-based; settings: Listeria monocytogenes
How it was run: as §1

E. coli ATCC 25922 = assay: Antimicrobial activity, agar dilution method; format: cell-based; settings: Escherichia coli, ATCC25922
How it was run: as §1

[3] = tested on: K. pneumoniae ATCC 700603; assay: Antimicrobial activity, agar dilution method; format: cell-based; settings: Klebsiella pneumoniae, ATCC700603
How it was run: as §1

S. marcescens ATCC 8100 = assay: Antimicrobial activity, agar dilution method; format: cell-based; settings: Serratia marcescens, ATCC8100
How it was run: as §1

[4] = tested on: S. Typhimurium ATCC 13311; assay: Antimicrobial activity, agar dilution method; format: cell-based; settings: Salmonella enterica, ATCC13311|TYPHIMURIUM
How it was run: as §1

[5] = tested on: S. Choleraesuis ATCC 10708; assay: Antimicrobial activity, agar dilution method; format: cell-based; settings: Salmonella enterica, ATCC10708|CHOLERAESUIS
How it was run: as §1

S. Enteritidis = assay: Antimicrobial activity, agar dilution method; format: cell-based; settings: Salmonella enterica
How it was run: as §1

S. dysenteriae = assay: Antimicrobial activity, agar dilution method; format: cell-based; settings: Shigella dysenteriae
How it was run: as §1

M. morganii = assay: Antimicrobial activity, agar dilution method; format: cell-based; settings: Morganella morganii
How it was run: as §1

C. freundii = assay: Antimicrobial activity, agar dilution method; format: cell-based; settings: Citrobacter freundii
How it was run: as §1

P. shigelloides = assay: Antimicrobial activity, agar dilution method; format: cell-based; settings: Plesiomonas shigelloides
A. hydrophila = assay: Antimicrobial activity, agar dilution method; format: cell-based; settings: Aeromonas hydrophila
How it was run: as §1

P. aeruginosa ATCC 27853 = assay: Antimicrobial activity, agar dilution method; format: cell-based, Pseudomonas aeruginosa
How it was run: as §1

P. stutzeri ATCC 17587 = assay: Antimicrobial activity, agar dilution method; format: cell-based, Pseudomonas stutzeri; settings: Stutzerimonas stutzeri, ATCC17587
How it was run: as §1

[6] = tested on: S. putrefaciens ATCC 8071; assay: Antimicrobial activity, agar dilution method; format: cell-based; settings: Shewanella putrefaciens, ATCC8071
How it was run: as §1

[7] = tested on: A. xylosoxidans ATCC 27061; assay: Antimicrobial activity, agar dilution method; format: cell-based; settings: Achromobacter xylosoxidans, ATCC27061
How it was run: as §1

C. albicans ATCC 90028 = assay: Antimicrobial activity, agar dilution method; format: cell-based; settings: Candida albicans, ATCC90028
How it was run: as §1

S. cerevisiae ATCC 2601 = assay: Antimicrobial activity, agar dilution method; format: cell-based; settings: Saccharomyces cerevisiae, ATCC2601
How it was run: as §1

Gram-negative bacteria = assay: Antimicrobial activity, agar dilution method, summarised over the group; format: cell-based
How it was run: as §1

diploid fungi and yeast = assay: as above; format: cell-based, Candida albicans; settings: Saccharomyces cerevisiae, ATCC2601|ATCC90028
How it was run: as §1

[8] = Antioxidant activity, DPPH radical scavenging assay; format: biochemical; settings: read-out: RSA IC50, 30 min, 517 nm
How it was run: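 Sample solution (test compound, 1 mg/mL in DMSO) was mixed with 0.1 mM DPPH in methanol and kept 30 min in the dark. Absorbance was read at 517 nm. Radical scavenging activity (%) = [1 − Abs(sample)/Abs(control)] × 100. α-Tocopherol was the positive control.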

Cytotoxicity, MTT assay = format: cell-based; settings: human, MRC-5 cells (normal embryonic lung cell line)
Gram-positive bacteria = assay: Antimicrobial activity, agar dilution method, summarised over the group; format: cell-based
How it was run: as §1

[9] = tested on: twenty-seven strains of microorganisms; format: cell-based; settings: Saccharomyces cerevisiae
How it was run: as §1

MRC-5 cell line = settings: read-out: Cytotoxicity IC50; MRC-5 cells, MTT; cited from earlier work
[10] = read-out: SOD (superoxide dismutase) activity IC50; cited from earlier work
[11] = Pseudomonas aeruginosa, ATCC27853

| Compound | MIC (S. aureus ATCC 25923) | MIC (S. aureus ATCC 29213) | MIC [1] | MIC (M. luteus ATCC 10240) | MIC (E. faecalis ATCC 29212) | MIC (E. faecalis ATCC 33186) | MIC [2] | MIC (B. subtilis ATCC 6633) | MIC (B. cereus) | MIC (L. monocytogenes) | MIC (E. coli ATCC 25922) | MIC [3] | MIC (S. marcescens ATCC 8100) | MIC [4] | MIC [5] | MIC (S. Enteritidis) | MIC (S. dysenteriae) | MIC (M. morganii) | MIC (C. freundii) | MIC (A. hydrophila) | also measured |
| --- | --- | --- | --- | --- | --- | --- | --- | --- | --- | --- | --- | --- | --- | --- | --- | --- | --- | --- | --- | --- | --- |
| Nc1ccc(O)c2ncccc12 [5-amino-8HQ (8), 5-Amino-8-hydroxyquinoline] | 275 µM (≈ 44 µg/mL) | 275 µM (≈ 44 µg/mL) | 275 µM (≈ 44 µg/mL) | 275 µM (≈ 44 µg/mL) | 1100 µM (≈ 176 µg/mL) | 1100 µM (≈ 176 µg/mL) | 1100 µM (≈ 176 µg/mL) | 275 µM (≈ 44 µg/mL) | 275 µM (≈ 44 µg/mL) | 275 µM (≈ 44 µg/mL) | 1100 µM (≈ 176 µg/mL) | 1100 µM (≈ 176 µg/mL) | 1100 µM (≈ 176 µg/mL) | 1100 µM (≈ 176 µg/mL) | 1100 µM (≈ 176 µg/mL) | 1100 µM (≈ 176 µg/mL) | 1100 µM (≈ 176 µg/mL) | 1100 µM (≈ 176 µg/mL) | 1100 µM (≈ 176 µg/mL) | 275 µM (≈ 44 µg/mL) | MIC (P. shigelloides; P. shigelloides, agar dilution): 1100 µM (≈ 176 µg/mL); MIC (P. aeruginosa ATCC 27853; [11]): 1100 µM (≈ 176 µg/mL); MIC (P. stutzeri ATCC 17587): 1100 µM (≈ 176 µg/mL); MIC [6]: 1100 µM (≈ 176 µg/mL); MIC [7]: 549 µM (≈ 88 µg/mL); MIC (C. albicans ATCC 90028): 1100 µM (≈ 176 µg/mL); MIC (S. cerevisiae ATCC 2601): 1100 µM (≈ 176 µg/mL); MIC (Gram-negative bacteria): 1100 µM (≈ 176 µg/mL); MIC (diploid fungi and yeast): ≥ 645 µM; IC50 [8]: 8.71 µM; IC50 at 48 h (Cytotoxicity, MTT assay): 22.1 ± 1.02 µM |
| Oc1cccc2cccnc12 [8HQ (1), 8-Hydroxyquinoline] | 6.89 µM (≈ 1 µg/mL) | 6.89 µM (≈ 1 µg/mL) | 6.89 µM (≈ 1 µg/mL) | 13.8 µM (≈ 2 µg/mL) | 13.8 µM (≈ 2 µg/mL) | 13.8 µM (≈ 2 µg/mL) | 13.8 µM (≈ 2 µg/mL) | 6.89 µM (≈ 1 µg/mL) | 13.8 µM (≈ 2 µg/mL) | 3.44 µM (≈ 0.499 µg/mL) | 220 µM (≈ 32 µg/mL) | 882 µM (≈ 128 µg/mL) | 220 µM (≈ 32 µg/mL) | 220 µM (≈ 32 µg/mL) | 882 µM (≈ 128 µg/mL) | 882 µM (≈ 128 µg/mL) | 220 µM (≈ 32 µg/mL) | 882 µM (≈ 128 µg/mL) | 220 µM (≈ 32 µg/mL) | 110 µM (≈ 16 µg/mL) | MIC (P. shigelloides): 13.8 µM (≈ 2 µg/mL); MIC (P. aeruginosa ATCC 27853; P. aeruginosa ATCC 27853, agar dilution): >1763.57 µM; MIC (P. aeruginosa ATCC 27853; [11]): > 1760 µM; MIC (P. stutzeri ATCC 17587): 220 µM (≈ 32 µg/mL); MIC [6]: 220 µM (≈ 32 µg/mL); MIC [7]: 55.1 µM (≈ 8 µg/mL); MIC (C. albicans ATCC 90028): 13.8 µM (≈ 2 µg/mL); MIC (S. cerevisiae ATCC 2601): 13.8 µM (≈ 2 µg/mL); MIC (Gram-positive bacteria): 3.44 to 13.8 µM (≈ 0.499 to 2 µg/mL); MIC (Gram-negative bacteria): 110 to 882 µM (≈ 16 to 128 µg/mL); MIC (Gram-negative bacteria; [11]): 13.8 to 882 µM (≈ 2 to 128 µg/mL); MIC [9]: 3.44 to 13.8 µM (≈ 0.499 to 2 µg/mL); IC50 [8]: 615 µM; IC50 (MRC-5 cell line): 6.27 µM; IC50 [10]: 91.8 µM |
| Oc1c(I)cc(Cl)c2cccnc12 [CQ (6), clioquinol] | 26.2 µM (≈ 8 µg/mL) | 26.2 µM (≈ 8 µg/mL) | 26.2 µM (≈ 8 µg/mL) | 26.2 µM (≈ 8 µg/mL) | 26.2 µM (≈ 8 µg/mL) | 26.2 µM (≈ 8 µg/mL) | 26.2 µM (≈ 8 µg/mL) | 26.2 µM (≈ 8 µg/mL) | 26.2 µM (≈ 8 µg/mL) | 26.2 µM (≈ 8 µg/mL) | 26.2 µM (≈ 8 µg/mL) | > 838 µM | 26.2 µM (≈ 8 µg/mL) | 838 µM (≈ 256 µg/mL) | > 838 µM | 105 µM (≈ 32 µg/mL) | 838 µM (≈ 256 µg/mL) | 838 µM (≈ 256 µg/mL) | 419 µM (≈ 128 µg/mL) | 26.2 µM (≈ 8 µg/mL) | MIC (P. shigelloides; P. shigelloides, agar dilution): 26.2 µM (≈ 8 µg/mL); MIC (P. aeruginosa ATCC 27853; [11]): > 838 µM; MIC (P. stutzeri ATCC 17587): 105 µM (≈ 32 µg/mL); MIC [6]: 26.2 µM (≈ 8 µg/mL); MIC [7]: 26.2 µM (≈ 8 µg/mL); MIC (C. albicans ATCC 90028): 26.2 µM (≈ 8 µg/mL); MIC (S. cerevisiae ATCC 2601): 26.2 µM (≈ 8 µg/mL); MIC (Gram-positive bacteria): 26.2 µM (≈ 8 µg/mL); IC50 [8]: 366 µM; IC50 at 48 h (Cytotoxicity, MTT assay): 76.17 ± 0.23 µM |
| Oc1ccc(Cl)c2cccnc12 [Cloxyquin (3), cloxyquin] | 89.1 µM (≈ 16 µg/mL) | 89.1 µM (≈ 16 µg/mL) | 22.3 µM (≈ 4 µg/mL) | 22.3 µM (≈ 4 µg/mL) | 89.1 µM (≈ 16 µg/mL) | 89.1 µM (≈ 16 µg/mL) | 22.3 µM (≈ 4 µg/mL) | 22.3 µM (≈ 4 µg/mL) | 44.5 µM (≈ 8 µg/mL) | 5.57 µM (≈ 1 µg/mL) | 89.1 µM (≈ 16 µg/mL) | 713 µM (≈ 128 µg/mL) | 89.1 µM (≈ 16 µg/mL) | 178 µM (≈ 32 µg/mL) | 713 µM (≈ 128 µg/mL) | 178 µM (≈ 32 µg/mL) | 178 µM (≈ 32 µg/mL) | 178 µM (≈ 32 µg/mL) | 178 µM (≈ 32 µg/mL) | 44.5 µM (≈ 8 µg/mL) | MIC (P. shigelloides; P. shigelloides, agar dilution): 11.1 µM (≈ 2 µg/mL); MIC (P. aeruginosa ATCC 27853; [11]): > 1430 µM; MIC (P. stutzeri ATCC 17587): 178 µM (≈ 32 µg/mL); MIC [6]: 178 µM (≈ 32 µg/mL); MIC [7]: 89.1 µM (≈ 16 µg/mL); MIC (C. albicans ATCC 90028): 178 µM (≈ 32 µg/mL); MIC (S. cerevisiae ATCC 2601): 89.1 µM (≈ 16 µg/mL); MIC (Gram-positive bacteria): 5.57 to 89.1 µM (≈ 1 to 16 µg/mL); IC50 [8]: 1050 µM; IC50 at 48 h (Cytotoxicity, MTT assay): 81.7 ± 0.96 µM |

— publication PMC5689172 (Biochemistry and Biophysics Reports, 2016)
